The record followed here is ChEMBL document CHEMBL5390300, “Tuning the Reactivity of Nuclear Factor Erythroid 2-Related Factor 2 (Nrf2) Activators for Optimal in Vivo Efficacy” (ACS Med Chem Lett, 2023).

Each structure is given as a SMILES string. Counter-ions that a name gives are not always drawn. Activity calls are given as the source filed them. No cut-off for these calls is given here.

For series [1], the target named is T1, Nuclear factor erythroid 2-related factor 2 (Homo sapiens, UniProt Q16236).
T1 sequence (Q16236 whole entry): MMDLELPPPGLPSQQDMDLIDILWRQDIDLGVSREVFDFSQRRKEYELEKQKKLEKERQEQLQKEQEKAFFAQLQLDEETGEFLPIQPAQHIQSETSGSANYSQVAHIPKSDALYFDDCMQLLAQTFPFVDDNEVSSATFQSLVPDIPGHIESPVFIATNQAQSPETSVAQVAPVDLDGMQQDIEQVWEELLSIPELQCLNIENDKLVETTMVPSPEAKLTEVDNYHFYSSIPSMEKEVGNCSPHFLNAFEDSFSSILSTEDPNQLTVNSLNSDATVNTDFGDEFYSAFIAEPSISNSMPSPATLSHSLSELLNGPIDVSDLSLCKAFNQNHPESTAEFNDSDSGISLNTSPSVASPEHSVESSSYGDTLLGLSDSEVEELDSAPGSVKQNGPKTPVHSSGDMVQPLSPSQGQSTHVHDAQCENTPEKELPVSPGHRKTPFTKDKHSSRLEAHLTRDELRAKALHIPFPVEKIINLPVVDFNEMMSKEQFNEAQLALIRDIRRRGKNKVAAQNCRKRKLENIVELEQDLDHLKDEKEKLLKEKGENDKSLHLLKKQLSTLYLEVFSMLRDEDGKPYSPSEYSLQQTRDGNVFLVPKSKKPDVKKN
Description: Activation of Nrf2 in human PathHunter U2OS Keap1-Nrf2 cells assessed as Nrf2 nuclear translocation by chemiluminescent assay. It counts as cell-based.

The subject of another series is THP-1. Description: Inhibition of LPS-induced IL-23 production in IFN-gamma primed human THP-1 cells preincubated for 1 hr followed by LPS stimulation for 18 hrs by sandwich ELISA. It counts as functional, cell-based.
The target in series [2] is T2, Voltage-gated inwardly rectifying potassium channel KCNH2 (Homo sapiens, UniProt Q12809). The experiment in a line: Inhibition of hERG assessed as inhibition of channel current at 60 uM by manual patch clamp analysis. It counts as toxicity.
A short description of series [3]: Mutagenicity in Salmonella typhimurium by Ames test. It counts as toxicity. The settings on record: salmonella enterica subsp. enterica serovar typhimurium.
Series [4] deals with T2, Voltage-gated inwardly rectifying potassium channel KCNH2. The experiment in a line: Inhibition of hERG assessed as inhibition of channel current at 200 uM by manual patch clamp analysis. It counts as toxicity.
Series [5] can be described thus: Metabolic stability of the compound in mouse plasma. It counts as ADME, cell-free.
The target of series [6] is T3, Nuclear factor erythroid 2-related factor 2 (Homo sapiens) (UniProt Q16236).
T3 sequence (whole entry): T1 sequence (Q16236 whole entry)
Description: Activation of Nrf2 in human THP-1 cells assessed as increase in cellular Nrf2 level at 0.08 to 10 uM by western blot analysis. It counts as cell-based. The settings on record: filed as activator, dose 0.08-10 µM. The essentials: (§1)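 THP-1 cells were exposed to a range of compound concentrations. Cellular Nrf2 and HO-1 expression were detected by Western blot.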

The subject of series [7] is Mus musculus. The experiment in a line: Antiinflammatory activity against MOG35-55 induced experimental autoimmune encephalomyelitis C57BL/6 mouse model assessed as reduction in clinical score at 75 mg/kg, po BID and measured for 28 days. It counts as functional. The settings on record: C57BL/6, 672 h, time 28 day. The essentials:
(§2)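 EAE was induced in mice by immunization with myelin oligodendrocyte glycoprotein (MOG). Compounds were dosed twice daily (BID), with DMF dosed BID as control. Clinical scores were followed over the study and reported as mean with SEM. Efficacy is expressed as % reduction in clinical score.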

Series [8] relates to Mus musculus. Description: Increase in Nrf2 level in thymus of MOG35-55 induced experimental autoimmune encephalomyelitis C57BL/6 mouse model at 75 mg/kg, po measured for 8 hrs. It counts as functional, organism-based. Put shortly:
(§3)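 After the EAE study, mouse thymus was analysed for Nrf2 levels by Western blot, following BID dosing at 60 and 90 mg/kg, or at 75 mg/kg for the DMF control. Nrf2 increase was assessed over an 8 h period.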

Series [9] has as its target T3, Nuclear factor erythroid 2-related factor 2 (Homo sapiens). Description: Activation of Nrf2 in human THP-1 cells assessed as increase in HO-1 expression at 0.08 to 10 uM by western blot analysis. It counts as cell-based. The settings on record: filed as activator, dose 0.08-10 µM. The essentials:
as §1

For series [10], the target named is T4, Adenosine receptor A3 (Homo sapiens) (UniProt P0DMS8).
T4 sequence (whole entry): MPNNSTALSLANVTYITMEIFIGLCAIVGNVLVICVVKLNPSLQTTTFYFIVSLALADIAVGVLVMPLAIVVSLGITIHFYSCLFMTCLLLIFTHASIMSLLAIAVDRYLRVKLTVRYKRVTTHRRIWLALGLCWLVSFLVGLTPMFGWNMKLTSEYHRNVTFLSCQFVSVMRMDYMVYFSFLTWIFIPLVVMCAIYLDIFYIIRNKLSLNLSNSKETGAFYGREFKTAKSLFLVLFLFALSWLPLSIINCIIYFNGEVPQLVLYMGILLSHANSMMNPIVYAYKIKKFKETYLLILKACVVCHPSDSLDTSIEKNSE
Description: Inhibition of adenosine A3 receptor (unknown origin) at 500 uM relative to control.

In series [11] the target is 5-hydroxytryptamine receptor 2B (Homo sapiens) (UniProt P41595). Description: Inhibition of 5-HT2B receptor (unknown origin) at 500 uM relative to control.
Series [12] relates to Mus musculus. Description: Antiinflammatory activity against MOG35-55 induced experimental autoimmune encephalomyelitis C57BL/6 mouse model assessed as reduction in clinical score at 30 mg/kg, po BID and measured for 28 days. It counts as functional. The essentials: as §2
In series [13] the target is Kelch-like ECH-associated protein 1 (Homo sapiens) (UniProt Q14145). Description: Binding affinity to human Keap1 assessed as cysteine labeling at 30 uM incubated for 2 hrs by LC-MS/MS analysis.
For series [14], the system named is Mus musculus. Description: Antiinflammatory activity against MOG35-55 induced experimental autoimmune encephalomyelitis C57BL/6 mouse model assessed as reduction in clinical score at 10 mg/kg, po BID and measured for 28 days. It counts as functional. The settings on record: C57BL/6, 672 h, time 28 day. Put shortly: as §2
Series [15] addresses T2, Voltage-gated inwardly rectifying potassium channel KCNH2. The experiment in a line: Inhibition of hERG assessed as inhibition of channel current at 180 uM by manual patch clamp analysis. It counts as toxicity.
The subject of series [16] is Mus musculus. Description: Antiinflammatory activity against MOG35-55 induced experimental autoimmune encephalomyelitis C57BL/6 mouse model assessed as reduction in clinical score at 60 mg/kg, po BID and measured for 28 days. The settings on record: C57BL/6, 672 h, time 28 day. It counts as functional. The essentials: as §2
Series [17] concerns Mus musculus. The experiment in a line: Increase in Nrf2 level in thymus of MOG35-55 induced experimental autoimmune encephalomyelitis C57BL/6 mouse model at 60 to 90 mg/kg, po measured for 8 hrs. It counts as functional, organism-based. The settings on record: dose 60-90 mg/kg. The essentials: as §3

T2 sequence (Q12809 whole entry): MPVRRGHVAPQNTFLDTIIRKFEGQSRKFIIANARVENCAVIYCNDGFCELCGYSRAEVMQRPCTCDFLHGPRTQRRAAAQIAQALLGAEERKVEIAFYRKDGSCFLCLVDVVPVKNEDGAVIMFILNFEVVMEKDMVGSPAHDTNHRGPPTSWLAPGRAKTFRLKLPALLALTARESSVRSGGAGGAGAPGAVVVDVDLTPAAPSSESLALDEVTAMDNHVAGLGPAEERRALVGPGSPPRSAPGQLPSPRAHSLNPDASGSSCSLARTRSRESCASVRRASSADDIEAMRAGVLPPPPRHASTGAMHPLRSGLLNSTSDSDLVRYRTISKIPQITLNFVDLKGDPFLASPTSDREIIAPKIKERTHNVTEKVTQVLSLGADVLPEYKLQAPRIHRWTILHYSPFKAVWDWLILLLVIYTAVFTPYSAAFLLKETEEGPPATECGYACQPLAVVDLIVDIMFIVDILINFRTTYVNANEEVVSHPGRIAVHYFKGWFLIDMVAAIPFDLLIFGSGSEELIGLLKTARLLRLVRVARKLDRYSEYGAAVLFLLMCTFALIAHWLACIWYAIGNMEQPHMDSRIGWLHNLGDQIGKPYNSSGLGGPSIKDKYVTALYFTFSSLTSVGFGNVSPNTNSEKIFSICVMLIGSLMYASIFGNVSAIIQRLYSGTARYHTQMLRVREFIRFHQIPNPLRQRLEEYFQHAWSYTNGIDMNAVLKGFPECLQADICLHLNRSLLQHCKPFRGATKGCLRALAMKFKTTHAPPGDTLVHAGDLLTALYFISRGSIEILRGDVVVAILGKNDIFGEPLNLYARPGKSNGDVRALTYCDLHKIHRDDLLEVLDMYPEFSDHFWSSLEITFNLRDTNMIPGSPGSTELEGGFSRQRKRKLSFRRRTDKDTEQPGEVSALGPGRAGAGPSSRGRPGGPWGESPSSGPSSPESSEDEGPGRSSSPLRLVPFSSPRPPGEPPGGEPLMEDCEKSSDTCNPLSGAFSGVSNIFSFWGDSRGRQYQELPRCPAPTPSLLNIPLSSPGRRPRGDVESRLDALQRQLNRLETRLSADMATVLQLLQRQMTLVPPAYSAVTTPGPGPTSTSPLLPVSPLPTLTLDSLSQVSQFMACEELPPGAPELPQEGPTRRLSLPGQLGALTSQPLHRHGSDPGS
Chain of 5-hydroxytryptamine receptor 2B (Homo sapiens) (P41595 whole entry): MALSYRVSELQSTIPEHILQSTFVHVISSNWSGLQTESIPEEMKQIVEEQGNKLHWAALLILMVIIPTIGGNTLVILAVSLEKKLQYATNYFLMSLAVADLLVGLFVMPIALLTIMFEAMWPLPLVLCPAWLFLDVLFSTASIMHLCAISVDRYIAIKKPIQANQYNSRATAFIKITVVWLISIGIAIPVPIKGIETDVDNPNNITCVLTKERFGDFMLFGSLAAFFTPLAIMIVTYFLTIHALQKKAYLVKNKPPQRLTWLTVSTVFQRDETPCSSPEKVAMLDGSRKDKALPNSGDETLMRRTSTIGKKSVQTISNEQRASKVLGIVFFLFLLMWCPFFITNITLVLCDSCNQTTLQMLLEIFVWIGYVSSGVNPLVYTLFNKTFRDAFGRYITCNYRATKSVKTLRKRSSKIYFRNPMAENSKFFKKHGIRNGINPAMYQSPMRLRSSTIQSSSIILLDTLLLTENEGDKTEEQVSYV
Chain of Kelch-like ECH-associated protein 1 (Homo sapiens) (Q14145 whole entry): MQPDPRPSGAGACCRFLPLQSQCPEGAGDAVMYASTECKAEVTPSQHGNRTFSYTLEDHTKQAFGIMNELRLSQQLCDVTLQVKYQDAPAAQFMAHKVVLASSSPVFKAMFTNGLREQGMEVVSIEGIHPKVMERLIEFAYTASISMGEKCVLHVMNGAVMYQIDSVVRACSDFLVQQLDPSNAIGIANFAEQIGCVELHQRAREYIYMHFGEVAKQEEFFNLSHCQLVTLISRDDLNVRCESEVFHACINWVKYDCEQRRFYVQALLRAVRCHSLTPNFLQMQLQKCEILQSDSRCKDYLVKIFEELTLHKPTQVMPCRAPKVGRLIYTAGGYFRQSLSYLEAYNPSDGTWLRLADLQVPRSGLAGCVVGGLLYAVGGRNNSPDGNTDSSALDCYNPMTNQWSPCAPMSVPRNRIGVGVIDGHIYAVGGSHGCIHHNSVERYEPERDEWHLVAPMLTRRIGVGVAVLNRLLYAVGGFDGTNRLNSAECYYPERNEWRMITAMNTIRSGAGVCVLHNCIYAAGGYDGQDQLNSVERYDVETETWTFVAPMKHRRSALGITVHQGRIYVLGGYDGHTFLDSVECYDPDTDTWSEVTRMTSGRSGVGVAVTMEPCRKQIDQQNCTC

With `COC(=O)/C=C/n1nn[nH]c1=O`, in series [1], the EC50 amounted to 60.9 µM. In the series on THP-1, this molecule displayed an IC50 of 18 µM. Moreover, the “inhibition (INH)” value in series [2] is listed as “Active”. In series [3], the Activity result was “Toxic”.
For the molecule `COC(=O)/C=C/n1nnn(-c2cccnc2)c1=O`, the “inhibition (INH)” value in series [4] is “Active”. The Activity result in [3] was “Non-Toxic”. Besides, the Stability entry in series [5] is “Unstable”.
Consider `Cn1ncn(/C=C/S(=O)(=O)c2ccccc2)c1=O`, for which inhibition in the series on THP-1 was half-maximal at 2.12 µM (IC50).
Regarding `COC(=O)/C=C/C(=O)OC` [DIMETHYL FUMARATE], the EC50 in [1] stood at 7.93 µM. Moreover, the IC50 in the series with THP-1 was 10.6 µM. Also, in series [6], the Activity entry was “Dose-Dependent Effect”. The inhibition in vivo at 75 mg/kg in the series on Mus musculus [7] amounted to 83%. Further, the outcome (with Mus musculus [8]; in series [9]) was Active.
Regarding `Cc1ccc(S(=O)(=O)/C=C/n2cnn(C)c2=O)cc1`, half-maximal inhibition in the series with THP-1 (IC50) required 2.11 µM.
In the series on THP-1, `Cc1ccc(S(=O)(=O)/C=C/n2nnn(C)c2=O)cc1` registered an IC50 of 0.19 µM. The inhibition in series [10] was determined as 82%; in series [11] it was 74%. Also, the result in the series on Mus musculus [12] (time 28.0 day) was inactive. Moreover, the result in [13] was Active. Further, in the series on Mus musculus [14], the inhibition in vivo at 10 mg/kg stood at 40%.
`Cn1nnn(/C=C/S(=O)(=O)c2ccccc2)c1=O` returned an IC50 in the series on THP-1 of 0.3 µM.
In the series with THP-1, `Cc1ccc(S(=O)(=O)/C=C/n2ncn(C)c2=O)cc1` had an IC50 of 6.92 µM.
As to `O=c1n(/C=C/S(=O)(=O)c2ccccc2)nnn1-c1cccnc1`, the IC50 with THP-1 amounted to 0.02 µM.
Consider `COC(=O)/C=C/n1cnn(C)c1=O`, for which, in series [1], the EC50 came to 95.2 µM. In the series on THP-1, this molecule showed an IC50 of 29.5 µM.
Consider `COC(=O)/C=C/C(=O)O` [MONOMETHYL FUMARATE], for which the EC50 in series [1] turned out to be 127 µM. Moreover, the IC50 with THP-1 stood at 18.9 µM.
`COC(=O)/C=C/n1nnn(C)c1=O`: the “inhibition (INH)” value in series [15] is given as “Active”.
As for `Cn1cnn(/C=C/S(=O)(=O)c2ccccc2)c1=O`, the IC50 in the series on THP-1 was 3.49 µM. For the same molecule, the inhibition in series [10] amounted to 82%; in [11] it was 74%. Besides, the inhibition in vivo at 30 mg/kg in the series on Mus musculus [12] (C57BL/6, 672 h, time 28 day) was 41%. Besides, the inhibition in vivo at 60 mg/kg with Mus musculus [16] worked out at 89%. The outcome in the series with Mus musculus [17] was Active.
